{
  "source": "ChEMBL document CHEMBL3045217",
  "about": "“Factors affecting the synergy of thiabendazole, sodium bicarbonate, and heat to control postharvest green mold of citrus fruit” (J Agric Food Chem, 2008)",
  "key": {"Penicillium digitatum [1]": {"test_system": "Penicillium digitatum", "experiment": "Fungicidal activity against Penicillium digitatum infected Valenica oranges assessed as fruit weight loss at 600 mg/L treated for 1 min at 20 degC postharvest at 20 hr after fungal conidial inoculation measured after 21 days of storage at 17 degC in presence of 2% SBC (water Rvb = 11.89%)", "assay_type": "functional"}, "Penicillium digitatum [2]": {"test_system": "Penicillium digitatum", "experiment": "Fungicidal activity against Penicillium digitatum infected Valenica oranges assessed as fruit weight loss at 400 mg/L treated for 1 min at 40 degC postharvest at 20 hr after fungal conidial inoculation measured after 14 days of storage at 17 degC in presence of 1% SBC (water Rvb = 8.68%)", "assay_type": "functional"}, "Penicillium digitatum [3]": {"test_system": "Penicillium digitatum", "experiment": "Fungicidal activity against Penicillium digitatum infected Valenica oranges assessed as fruit weight loss at 600 mg/L treated for 1 min at 20 degC postharvest at 20 hr after fungal conidial inoculation measured after 14 days of storage at 17 degC in presence of 1% SBC (water Rvb = 7.65%)", "assay_type": "functional"}, "Penicillium digitatum [4]": {"test_system": "Penicillium digitatum", "experiment": "Fungicidal activity against Penicillium digitatum infected Valenica oranges assessed as fruit weight loss at 600 mg/L treated for 1 min at 20 degC postharvest at 20 hr after fungal conidial inoculation measured after 7 days of storage at 17 degC in presence of 2% SBC (water Rvb = 3.94%)", "assay_type": "functional"}, "Penicillium digitatum [5]": {"test_system": "Penicillium digitatum", "experiment": "Fungicidal activity against Penicillium digitatum infected Valenica oranges assessed as fruit weight loss at 600 mg/L treated for 1 min at 20 degC postharvest at 20 hr after fungal conidial inoculation measured after 7 days of storage at 17 degC in presence of 0.5% SBC (water Rvb = 3.90%)", "assay_type": "functional"}, "Penicillium digitatum [6]": {"test_system": "Penicillium digitatum", "experiment": "Fungicidal activity against TBZ-resistant Penicillium digitatum infected Valencia oranges assessed as postharvest green mold incidence at 200 mg/L treated for 1 min at 50 degC at 20 hr after fungal conidial inoculation measured after 7 days of storage at 20 degC (water Rvb = 56.7%)", "assay_type": "functional"}, "Penicillium digitatum [7]": {"test_system": "Penicillium digitatum", "experiment": "Fungicidal activity against Penicillium digitatum infected Valenica oranges assessed as fruit weight loss at 400 mg/L treated for 1 min at 40 degC postharvest at 20 hr after fungal conidial inoculation measured after 21 days of storage at 17 degC in presence of 1% SBC (water Rvb = 12.71%)", "assay_type": "functional"}, "Penicillium digitatum [8]": {"test_system": "Penicillium digitatum", "experiment": "(§1) Fungicidal activity against TBZ-sensitive Penicillium digitatum infected Nova mandarins assessed as postharvest green mold incidence at 400 mg/L treated for 1 min at 40 degC at 20 hr after fungal conidial inoculation measured after 5 days of storage at 20 degC in presence of 2% SBC (water Rvb = 88.3%)", "assay_type": "functional", "method_in_brief": "(§2)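 Fruit were surface-disinfected in 1 g/L hypochlorite for 30 s, rinsed, dried, then wounded twice equatorially (2 mm × 2 mm rod). Inoculation was a 1 min dip in P. digitatum conidia, 1 × 10^5 conidia/mL final. Fruit were held 20 h at 20 °C and 90% RH, dipped 1 min (SBC wt/vol), and air-dried. Storage was 20 °C, 90% RH. Decay incidence (% fruit with lesions) was scored at 5 d for mandarins and 7 d for oranges. Three replicates of 40 fruit were used; arcsin-transformed data were compared by LSD, p ≤ 0.05.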"}, "Penicillium digitatum [9]": {"test_system": "Penicillium digitatum", "experiment": "Fungicidal activity against TBZ-resistant Penicillium digitatum infected Valencia oranges assessed as postharvest green mold incidence at 600 mg/L treated for 1 min at 20 degC at 20 hr after fungal conidial inoculation measured after 7 days of storage at 20 degC (water Rvb = 96.7%)", "assay_type": "functional"}, "Penicillium digitatum [10]": {"test_system": "Penicillium digitatum", "experiment": "Fungicidal activity against TBZ-sensitive Penicillium digitatum infected Valencia oranges assessed as postharvest green mold incidence at 200 mg/L treated for 1 min at 50 degC at 20 hr after fungal conidial inoculation measured after 7 days of storage at 20 degC (water Rvb = 53.3%)", "assay_type": "functional", "method_in_brief": "as §2"}, "Penicillium digitatum [11]": {"test_system": "Penicillium digitatum", "experiment": "as §1, with “Valencia oranges” for “Nova mandarins”, “7” for “5”, “0.5%” for “2%”, “42.5%)” for “88.3%)”", "assay_type": "functional", "method_in_brief": "as §2"}, "Penicillium digitatum [12]": {"test_system": "Penicillium digitatum", "experiment": "Fungicidal activity against TBZ-sensitive Penicillium digitatum infected Valencia oranges assessed as postharvest green mold incidence at 400 mg/L treated for 1 min at 40 degC at 20 hr after fungal conidial inoculation measured after 7 days of storage at 20 degC (water Rvb = 66.7%)", "assay_type": "functional"}, "Penicillium digitatum [13]": {"test_system": "Penicillium digitatum", "experiment": "(§3) Fungicidal activity against TBZ-resistant Penicillium digitatum infected Valencia oranges assessed as postharvest green mold incidence at 600 mg/L treated for 1 min at 20 degC at 20 hr after fungal conidial inoculation measured after 7 days of storage at 20 degC in presence of 2% SBC (water Rvb = 40.0%)", "assay_type": "functional"}, "Penicillium digitatum [14]": {"test_system": "Penicillium digitatum", "experiment": "Fungicidal activity against Penicillium digitatum infected Valenica oranges assessed as fruit weight loss at 400 mg/L treated for 1 min at 40 degC postharvest at 20 hr after fungal conidial inoculation measured after 21 days of storage at 17 degC (water Rvb = 8.83%)", "assay_type": "functional"}, "Fruit [15]": {"test_system": "Fruit", "experiment": "Total drug residues in Citrus sinensis cvs. Salustiana (Salustiana oranges) fruit at 600 mg/L treated for 1 min at 50 degC postharvest measured after overnight incubation at 17 degC by GC analysis", "assay_type": "ADME", "method_in_brief": "(§4)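 'Salustiana' oranges were water-washed, dried, dipped, then dried overnight at 17 °C in the dark. Unextracted fruit were used for total residues. Peel from five oranges was frozen at -18 °C. 5 g homogenized peel was extracted with 10 mL ethyl acetate/hexane (1/1) plus 2 g NaCl, shaken 30 min, then 1 mL of organic layer was dried under N2, redissolved in acetone, and run by GC without cleanup. Results are on a whole-fruit basis.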"}, "Fruit [16]": {"test_system": "Fruit", "experiment": "Total drug residues in Citrus sinensis cvs. Salustiana (Salustiana oranges) fruit at 600 mg/L treated for 3 min at 20 degC postharvest measured after overnight incubation at 17 degC by GC analysis", "assay_type": "ADME", "details": "0.05 h", "method_in_brief": "as §4"}, "Penicillium digitatum [17]": {"test_system": "Penicillium digitatum", "experiment": "as §3, with “TBZ-sensitive” for “TBZ-resistant”, “20.8%)” for “40.0%)”", "assay_type": "functional", "method_in_brief": "as §2"}, "Cuticular wax": {"test_system": "Cuticular wax", "experiment": "Drug residues in Citrus sinensis cvs. Salustiana (Salustiana oranges) cuticular wax at 600 mg/L treated for 1 min at 20 degC postharvest measured after overnight incubation at 17 degC in presence of 2% SBC by GC analysis", "assay_type": "ADME", "method_in_brief": "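'Salustiana' oranges were washed with water and air-dried. They were dipped 1 or 3 min in TBZ 600 mg/L at 20 or 50 °C, or 1 min in TBZ 600 mg/L plus 2% SBC at 20 °C, then dried overnight at 17 °C in the dark. Surface residue was taken by water extraction and wax residue by chloroform extraction. Inner residue was measured in fruit after both extractions. Extracts were dried under N2, taken up in acetone and analysed by GC. Values are mg/kg on a whole-fruit basis.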"}, "Fruit [18]": {"test_system": "Fruit", "experiment": "Drug residues in Citrus sinensis cvs. Valencia late (Valencia oranges) at 400 mg/L treated for 1 min at 40 degC postharvest measured after 20 days of storage at 17 degC in presence of 2% SBC by GC analysis", "assay_type": "ADME", "method_in_brief": "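'Valencia' oranges were dipped 1 min in TBZ at 600 mg/L (20 °C, ±0.5, 1 or 2% wt/vol SBC), 400 mg/L (40 °C, ±SBC) or 200 mg/L (50 °C, alone), then air-dried. They were sampled at 0, 10 and 20 days at 17 °C. Peel of five fruit was frozen, and 5 g of homogenate was extracted with ethyl acetate/hexane (1/1) plus NaCl. The extract was dried under N2, taken up in acetone and analysed by GC. Results are mg/kg on a whole-fruit basis.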"}},
  "data": [
    {"compound": "c1ccc2[nH]c(-c3cscn3)nc2c1", "note": "[THIABENDAZOLE]", "values": [
      {"measurement": "Activity", "setting": "Penicillium digitatum [1]", "value": 13.39, "unit": "%"},
      {"measurement": "Activity", "setting": "Penicillium digitatum [2]", "value": 8.11, "unit": "%"},
      {"measurement": "Activity", "setting": "Penicillium digitatum [3]", "value": 8.47, "unit": "%"},
      {"measurement": "Activity", "setting": "Penicillium digitatum [4]", "value": 4.81, "unit": "%"},
      {"measurement": "Activity", "setting": "Penicillium digitatum [5]", "value": 4.28, "unit": "%"},
      {"measurement": "Activity", "setting": "Penicillium digitatum [6]", "value": 37.5, "unit": "%"},
      {"measurement": "Activity", "setting": "Penicillium digitatum [7]", "value": 12.11, "unit": "%"},
      {"measurement": "Activity", "setting": "Penicillium digitatum [8]", "value": 3.3, "unit": "%"},
      {"measurement": "Activity", "setting": "Penicillium digitatum [9]", "value": 78.3, "unit": "%"},
      {"measurement": "Activity", "setting": "Penicillium digitatum [10]", "value": 5.8, "unit": "%"},
      {"measurement": "Activity", "setting": "Penicillium digitatum [11]", "value": 16.7, "unit": "%"},
      {"measurement": "Activity", "setting": "Penicillium digitatum [12]", "value": 14.2, "unit": "%"},
      {"measurement": "Activity", "setting": "Penicillium digitatum [13]", "value": 21.7, "unit": "%"},
      {"measurement": "Activity", "setting": "Penicillium digitatum [14]", "value": 8.96, "unit": "%"},
      {"measurement": "Drug uptake", "setting": "Fruit [15]", "value": 1.12, "unit": "mg/kg"},
      {"measurement": "Drug uptake", "setting": "Fruit [16]", "value": 1.1, "unit": "mg/kg"},
      {"measurement": "Activity", "setting": "Penicillium digitatum [17]", "value": 2.5, "unit": "%"},
      {"measurement": "Drug uptake", "setting": "Cuticular wax", "value": 0.46, "unit": "mg/kg"},
      {"measurement": "Drug uptake", "setting": "Fruit [18]", "value": 0.58, "unit": "mg/kg"}
    ]}
  ]
}
